Screening data as filed in PubChem BioAssay.
ARNT-TACC3 inh = ARNT/TACC3 interaction disruption; Q9Y6A5; AlphaScreen His-ARNT PAS-B/GST-TACC3 binding, luminescence; TACC3 fragment carries E629A point mutation; inhibition, % at 9.99 µM; 390,000 tested, 0.66% active; AID 623870;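 active = mean inhibition of replicates at least 50% and at least half of replicates each reaching 50%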;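 note: 0% = complete ARNT plus TACC3 wells and 100% = ARNT alone without TACC3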
SUMO Mot1 rescue = blocks SUMOylation pathway, rescuing yeast Mot1-301 growth; S. cerevisiae Mot1-301 growth rescue, ATP luminescence, 38.5C; percent above DMSO median, 100 means doubled; growth rescue, % at 18.8 µM; AID 2716; 320,000 tested, 1% active;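 active = every valid replicate shows activation above 250% relative to neutral control wells; inactive = the rest, any valid replicate at or below 250%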;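 note: OY570 slx delta 5 strain wells were the positive control but not used for scaling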
cardiac RTF act = increases calcium sensitivity of human cardiac regulated thin filaments; P19429+P45379; IANBD-labeled TnC RTF fluorescence at EC20 calcium; 0% EC20 calcium, 100% full calcium; activation, % at 7.2 µM; 340,000 tested, 0.24% active;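 active = activation above the mean over all tested compounds plus 3 SD, cut at about 30% in these data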;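 note: rise in fluorescence read as greater calcium sensitivity of cardiac thin filaments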
Efflux pump inh = inhibitors of Candida antifungal efflux pumps expressed in yeast; AID 485275; inhibition, % at 10 µM; S. cerevisiae Candida pump triplex, Nile Red efflux; 330,000 tested, 0.44% active;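 active = plate passing quality check with inhibition over a set limit, or well fluorescence over plate mean plus 4 SD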;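 note: Nile Red retained in pooled yeast measured as flow cytometry median fluorescence; 0% = buffer negative control and 100% = Enniatin B positive control; higher means more Nile Red kept so more efflux inhibition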
RTF Ca sens inh = cardiac RTF calcium desensitization; P19429+P45379; IANBD-labeled cardiac RTF, Ca2+ fluorescence; inhibition, % at 7.15 µM; 340,000 tested, 0.12% active; AID 493244;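 active = inhibition above the mean inhibition of all tested compounds plus 3 SD, cut at about 17% in these data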;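 note: assay run at fixed EC70 calcium of 1.6 mM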
UCH37 inh = blocks the human deubiquitinase UCH37. Q9Y5K5. purified proteasome/UCH37, Ub-AMC cleavage fluorescence. inhibition, % (test concentration not listed). 330,000 tested, 0.33% active;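 active = mean inhibition over replicate wells above about 20%, limit read from the data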;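 note: 0% = compound-free wells with enzyme and 100% = wells lacking proteasome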
Target sequence (Q9Y5K5 whole entry, looked up): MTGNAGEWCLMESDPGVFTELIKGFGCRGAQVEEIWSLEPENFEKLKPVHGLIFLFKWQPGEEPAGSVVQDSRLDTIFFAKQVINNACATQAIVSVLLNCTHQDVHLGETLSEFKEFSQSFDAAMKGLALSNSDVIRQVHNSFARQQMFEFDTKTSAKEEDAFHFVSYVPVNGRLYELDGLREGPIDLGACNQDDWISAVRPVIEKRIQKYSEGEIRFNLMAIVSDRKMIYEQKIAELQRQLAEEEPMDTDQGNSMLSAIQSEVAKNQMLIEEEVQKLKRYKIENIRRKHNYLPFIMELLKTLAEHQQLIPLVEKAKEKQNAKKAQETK
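Material: human UCH37 enzyme supplied as purified proteasome complex / Amount: 0.15 nM proteasome as dispensed / Buffer or medium: pH 7.4 Tris-HCl (50 mM) with ovalbumin, ATP-MgCl2, DTT / Times: preincubation 30 min, reaction 25 min, room temperature / Technique: AMC fluorescence from Ub-AMC cleavage, excitation 355 nm, emission 460 nm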
Numbers without * were called inactive. Sampled rows, rich in hits. Any-hit rate of the full collection: about 2.1%.

For S=C(NCCc1ccccc1)NCCc1cnc[nH]1 the results were ARNT-TACC3 inh 57*, SUMO Mot1 rescue -8, cardiac RTF act 4, Efflux pump inh 0, RTF Ca sens inh 1 and UCH37 inh 1.
Screening CC12CC[C@H]3[C@@H](CCC4(O)C[C@H](O)CCC34C=NNC(=O)c3ccccc3Cl)C1(O)CCC2C1=CC(=O)OC1 (stereo not given in full) returned UCH37 inh -4.
`COC(=O)C1=C(c2cc3ccccc3o2)C[C@@H]2CC[C@H]1N2C(=O)N1CCOCC1` gave SUMO Mot1 rescue -28, cardiac RTF act 0, Efflux pump inh 0, RTF Ca sens inh -8 and UCH37 inh 27*.
For Cc1ccccc1-c1ccc([C@H]2[C@H]3CN(C(=O)Cc4ccccn4)CCCCN3[C@H]2CO)cc1 the results were ARNT-TACC3 inh 1.
Screening N#Cc1cccc(-c2ccc([C@@H]3[C@H]4CN(C(=O)Cc5ccccc5)CCCCN4[C@H]3CO)cc2)c1 returned ARNT-TACC3 inh -3.
Screening Cc1c(N=Nc2c(O)n(-c3ccc(Br)cc3)c(=O)[nH]c2=O)c(=O)n(-c2ccccc2)n1C returned ARNT-TACC3 inh 61*, SUMO Mot1 rescue -12, cardiac RTF act 3, Efflux pump inh 0, RTF Ca sens inh -9 and UCH37 inh 14.
N#CC1(c2ccccc2)CCN(C2CC(=O)N(c3cccc(F)c3)C2=O)CC1 (stereo not given) was read as ARNT-TACC3 inh 5, SUMO Mot1 rescue 1, cardiac RTF act 4, Efflux pump inh 0, RTF Ca sens inh 1 and UCH37 inh 1.
`CC[C@H](C)/C=C(C)/C=C/C1=CC2=C(Cl)C(=O)[C@@](C)(OC(C)=O)C(=O)C2=CO1` gave ARNT-TACC3 inh 0, SUMO Mot1 rescue 2, cardiac RTF act -47, Efflux pump inh 0 and RTF Ca sens inh 42*.
Screening O=C(N/N=C/c1c(O)n(CCC2=CCCCC2)c(=S)[nH]c1=O)c1ccccc1 returned ARNT-TACC3 inh 27, SUMO Mot1 rescue -8, cardiac RTF act 3, Efflux pump inh 0, RTF Ca sens inh -6 and UCH37 inh -94.
Screening O=C(Nc1ccc(Cl)c(Cl)c1)c1ccco1 returned ARNT-TACC3 inh -2, SUMO Mot1 rescue -10, cardiac RTF act 1, Efflux pump inh 0, RTF Ca sens inh 2 and UCH37 inh -1.
`COC(=O)[C@H]1[C@H](CO)[C@H]2Cn3c(ccc(/C=C/c4ccccc4)c3=O)[C@@H]1N2C(=O)C1CC1` gave ARNT-TACC3 inh -17.
Screening CC1(C)CC(=O)C(C2(O)C(=O)NC(=O)NC2=O)=C(O)C1 returned ARNT-TACC3 inh 23*, SUMO Mot1 rescue -1, cardiac RTF act 6, Efflux pump inh 0, RTF Ca sens inh 6 and UCH37 inh 15.
CCCCOc1ccc(CC2C(=O)N(C)C(=O)N(C)C2=O)cc1 was read as ARNT-TACC3 inh -2, SUMO Mot1 rescue 12, cardiac RTF act -5, Efflux pump inh 0, RTF Ca sens inh 5 and UCH37 inh 29*.
CCC(C)/C=C(C)/C=C/C1=CC2=C(Cl)C(=O)C(C)(OC(C)=O)C(=O)C2=CO1 (stereo not given) was read as ARNT-TACC3 inh 49*, SUMO Mot1 rescue 18, cardiac RTF act -1, Efflux pump inh 0, RTF Ca sens inh 3 and UCH37 inh 3.
For COC(=O)C1C2c3ccccc3OC1(C)N=c1sc(=Cc3cnn(C)c3C)c(=O)n12 (stereo not given) the results were UCH37 inh 2.
`Cc1c(N=Nc2c(O)[nH]c(=O)[nH]c2=O)c(=O)n(-c2ccccc2)n1C` gave ARNT-TACC3 inh 65*, SUMO Mot1 rescue 1, cardiac RTF act 3, Efflux pump inh 0, RTF Ca sens inh -25 and UCH37 inh 17.
Screening O=C(Cc1cccnc1)N1CCCCN2[C@H](CO)[C@@H](c3ccc(/C=C/c4ccccc4)cc3)[C@@H]2C1 returned ARNT-TACC3 inh -4.
Screening C=CCn1c(O)c(C=Nc2c(C)n(C)n(-c3ccccc3)c2=O)c(=O)[nH]c1=O returned ARNT-TACC3 inh -6, SUMO Mot1 rescue -4, cardiac RTF act 1, Efflux pump inh 0, RTF Ca sens inh -15 and UCH37 inh 20*.
